We go through ten compounds from ChEMBL document CHEMBL3286120, “Design and synthesis of novel soluble 2,5-diketopiperazine derivatives as potential anticancer agents” (Eur J Med Chem, 2014).

A short description of experiment [1]: Cytotoxicity against human BGC823 cells assessed as reduction in cell viability after 72 hrs by CCK8 assay. It counts as functional, cell-based, BGC-823. In a few lines:
(§1)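 Cells kept in RPMI or DMEM with 10% FBS and 1% penicillin/streptomycin at 37 °C in 5% CO2. Seeded at 400-800 cells/well in 384-well plates and exposed to varying compound concentrations, with solution-only control, for 72 h. CCK8 reagent added, then absorbance read at 450 nm. Plinabulin and TSA were positive controls. Mean SD of three experiments.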

The subject of experiment [2] is HeLa. Briefly: Cytotoxicity against human HeLa cells assessed as reduction in cell viability after 72 hrs by CCK8 assay. The class given is functional, cell-based. In a few lines: as §1
For experiment [3], the system named is HL-60. Briefly: Cytotoxicity against human HL60 cells assessed as reduction in cell viability after 72 hrs by CCK8 assay. The class given is functional, cell-based. In a few lines: as §1
Experiment [4] relates to MOLT-4. The experiment can be described thus: Cytotoxicity against human MOLT4 cells assessed as reduction in cell viability after 72 hrs by CCK8 assay. It counts as functional, cell-based. In a few lines: as §1
Experiment [5] deals with U-937. Briefly: Cytotoxicity against human U937 cells assessed as reduction in cell viability after 72 hrs by CCK8 assay. The class given is functional, cell-based. A digest of the protocol:
as §1

The subject of experiment [6] is MCF7. The experiment can be described thus: Cytotoxicity against human MCF7 cells assessed as reduction in cell viability after 72 hrs by CCK8 assay. It counts as functional, cell-based. In a few lines: as §1
Experiment [7] deals with K562. Briefly: Cytotoxicity against human K562 cells assessed as reduction in cell viability after 72 hrs by CCK8 assay. The class given is functional, cell-based. A digest of the protocol: as §1
A short description of experiment [8]: Cytotoxicity against human HuH7 cells assessed as reduction in cell viability after 72 hrs by CCK8 assay. It counts as functional, cell-based, Huh-7. In a few lines:
as §1

Experiment [9] has as its system A549. Briefly: Cytotoxicity against human A549 cells assessed as reduction in cell viability after 72 hrs by CCK8 assay. The class given is functional, cell-based. A digest of the protocol: as §1
The subject of experiment [10] is NCI-H1975. Briefly: Cytotoxicity against human NCI-H1975 cells assessed as reduction in cell viability after 72 hrs by CCK8 assay. The class given is functional, cell-based. In a few lines:
as §1

Experiment [11] has as its system U-937. Briefly: Cytotoxicity against human U937 cells assessed as viable cells at 10 uM after 48 hrs by CCK8 assay relative to control. The class given is functional. As to conditions: U-937, 48 h, read-out: Activity. A digest of the protocol: (§2)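 Viability of U937, K562 and H1975 cells cultured in RPMI or DMEM with 10% FBS and 1% penicillin/streptomycin at 37 °C in 5% CO2. Cells treated at two fixed concentrations (5 or 10) for 24 or 48 h. Viable cells measured by CCK8 and expressed relative to control. Mean SD of three experiments.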

The subject of experiment [12] is K562. The experiment can be described thus: Cytotoxicity against human K562 cells assessed as viable cells at 10 uM after 24 hrs by CCK8 assay relative to control. It counts as functional. Conditions: K562, 24 h, read-out: Activity. A digest of the protocol: as §2
Experiment [13] relates to K562. Briefly: Cytotoxicity against human K562 cells assessed as viable cells at 10 uM after 48 hrs by CCK8 assay relative to control. It counts as functional. As to conditions: K562, 48 h, read-out: Activity. A digest of the protocol:
as §2

For experiment [14], the system named is NCI-H1975. Briefly: Cytotoxicity against human NCI-H1975 cells assessed as viable cells at 10 uM after 24 hrs by CCK8 assay relative to control. As to conditions: NCI-H1975, 24 h, read-out: Activity; call rule not given here. It counts as functional. A digest of the protocol: as §2
Experiment [15] relates to K562. The experiment can be described thus: Cytotoxicity against human K562 cells assessed as viable cells at 5 uM after 48 hrs by CCK8 assay relative to control. It counts as functional. As to conditions: K562, 48 h, read-out: Activity. A digest of the protocol:
as §2

The test system of experiment [16] is NCI-H1975. The experiment can be described thus: Cytotoxicity against human NCI-H1975 cells assessed as viable cells at 5 uM after 48 hrs by CCK8 assay relative to control. As to conditions: NCI-H1975, 48 h, read-out: Activity. It counts as functional. A digest of the protocol:
as §2

Experiment [17] relates to U-937. Briefly: Cytotoxicity against human U937 cells assessed as viable cells at 5 uM after 48 hrs by CCK8 assay relative to control. It counts as functional. Conditions: U-937, 48 h, read-out: Activity. A digest of the protocol: as §2
In experiment [18] the test system is NCI-H1975. Briefly: Cytotoxicity against human NCI-H1975 cells assessed as viable cells at 5 uM after 24 hrs by CCK8 assay relative to control. The class given is functional. Conditions: NCI-H1975, 24 h, read-out: Activity. A digest of the protocol: as §2
In experiment [19] the test system is NCI-H1975. The experiment can be described thus: Cytotoxicity against human NCI-H1975 cells assessed as viable cells at 10 uM after 48 hrs by CCK8 assay relative to control. Conditions: NCI-H1975, 48 h, read-out: Activity. It counts as functional. In a few lines:
as §2

The test system of experiment [20] is K562. Briefly: Cytotoxicity against human K562 cells assessed as viable cells at 5 uM after 24 hrs by CCK8 assay relative to control. Conditions: K562, 24 h, read-out: Activity. It counts as functional. A digest of the protocol: as §2
Experiment [21] has as its system U-937. The experiment can be described thus: Cytotoxicity against human U937 cells assessed as viable cells at 10 uM after 24 hrs by CCK8 assay relative to control. As to conditions: U-937, 24 h, read-out: Activity. It counts as functional. A digest of the protocol: as §2
Experiment [22] deals with U-937. The experiment can be described thus: Cytotoxicity against human U937 cells assessed as viable cells at 5 uM after 24 hrs by CCK8 assay relative to control. The class given is functional. Conditions: U-937, 24 h, read-out: Activity. In a few lines:
as §2

[23] abbreviates: Homo sapiens, BGC-823, 72 h, read-out: IC50.
Setting [24] is: Homo sapiens, HeLa, 72 h, read-out: IC50.
Setting [25] is: Homo sapiens, HL-60, 72 h, read-out: IC50.
Where [26] appears, read: Homo sapiens, MOLT-4, 72 h, read-out: IC50.
The mark [27] stands for this setting: Homo sapiens, U-937, 72 h, read-out: IC50.
Where [28] appears, read: Homo sapiens, MCF7, 72 h, read-out: IC50.
[29] abbreviates: Homo sapiens, K562, 72 h, read-out: IC50.
Setting [30] is: Homo sapiens, Huh-7, 72 h, read-out: IC50.
[31] abbreviates: Homo sapiens, A549, 72 h, read-out: IC50.
[32] abbreviates: Homo sapiens, NCI-H1975, 72 h, read-out: IC50.

Regarding `C=CCn1c(=O)/c(=C\c2cc(OC)c(OC)c(OC)c2)[nH]c(=O)/c1=C\c1ccccc1`, the 50% inhibitory concentration (IC50) result in [1] (bgc-823), in [2] (hela), in experiment [3] (hl-60), in experiment [4] (molt-4), in experiment [5] (u-937) and in [6] (mcf7) was “Not Active” each time. The half-inhibitory concentration (IC50) entry in experiment [7] (k562), in [8] (huh-7), in experiment [9] (a549) and in [10] (nci-h1975) was “Not Active” throughout.
With `C=CCn1c(=O)/c(=C\c2cccc(Br)c2)[nH]c(=O)/c1=C\c1cccc(Br)c1`, the IC50 entry in [1] (bgc-823), in experiment [2] (hela), in experiment [3] (hl-60), in experiment [4] (molt-4), in experiment [5] (u-937) and in experiment [6] (mcf7) was “Not Active” each time. The 50% inhibitory concentration (IC50) entry in [7] (k562), in experiment [8] (huh-7), in experiment [9] (a549) and in experiment [10] (nci-h1975) was “Not Active” in each case.
With `C=CCn1c(=O)/c(=C\c2cc(OC)c(OC)c(OC)c2)[nH]c(=O)/c1=C\c1cccc(Br)c1`, the IC50 result in experiment [1] (bgc-823), in experiment [2] (hela), in experiment [3] (hl-60), in experiment [4] (molt-4), in [5] (u-937) and in experiment [6] (mcf7) was “Not Active” in each case. Further, the half-inhibitory concentration (IC50) entry in experiment [7] (k562), in experiment [8] (huh-7), in experiment [9] (a549) and in experiment [10] (nci-h1975) was “Not Active” in each case.
As for `C=CCn1c(=O)/c(=C\c2cccc(Br)c2)[nH]c(=O)/c1=C\c1ccccc1OC`, the IC50 is 5900 nM in [1] (setting [23]); 5400 nM in experiment [2] (setting [24]); 5200 nM in experiment [3] (setting [25]); 5000 nM in experiment [4] (setting [26]); 1100 nM in experiment [5] (setting [27]); 5400 nM in experiment [6] (setting [28]). Moreover, the half-inhibitory concentration (IC50) in experiment [7] (setting [29]) is 2400 nM; in experiment [8] (setting [30]) it was 2300 nM; in experiment [9] (setting [31]), 5400 nM; in experiment [10] (nci-h1975), “Not Active”.
With `C=CCn1c(=O)/c(=C\c2cccc(Cl)c2Cl)[nH]c(=O)/c1=C\c1ccccc1OC`, the IC50 in experiment [1] (setting [23]) came to 2200 nM; in experiment [2] (setting [24]), 1600 nM; in [3] (setting [25]) it was 2000 nM; in experiment [4] (setting [26]) it was 1200 nM; in experiment [5] (setting [27]), 500 nM; in experiment [6] (setting [28]), 2100 nM. Besides, the IC50 in experiment [7] (setting [29]) is 900 nM; in experiment [8] (setting [30]) it was 1200 nM; in [9] (setting [31]), 2300 nM; in experiment [10] (setting [32]) it was 4500 nM. Also, the viability at 10 µM in experiment [11] was 1.3%; in [12] it was 103%; in experiment [13], 14.9%; in experiment [14] it was 98.9%; in experiment [19], 42.6%; in [21] it was 8.7%. Moreover, the viability at 5 µM in experiment [15] is 24.2%; in experiment [16], 42.7%; in experiment [17], 0.9%; in experiment [18], 107%; in experiment [20], 104%; in experiment [22], 7%.
As to `C=CCn1c(=O)/c(=C\c2ccc(Cl)c(Cl)c2)[nH]c(=O)/c1=C\c1ccccc1OC`, the IC50 result in experiment [1] (bgc-823), in experiment [2] (hela), in experiment [3] (hl-60), in experiment [4] (molt-4), in experiment [5] (u-937) and in experiment [6] (mcf7) was “Not Active” each time. The IC50 result in [7] (k562), in experiment [8] (huh-7), in [9] (a549) and in [10] (nci-h1975) was “Not Active” in each case.
Regarding `C=CCn1c(=O)/c(=C\c2cc(Br)ccc2F)[nH]c(=O)/c1=C\c1ccccc1OC`, the concentration for half-maximal inhibition (IC50) result in experiment [1] (bgc-823) is “Not Active”; in experiment [2] (setting [24]) it was 34600 nM; in [3] (setting [25]), 17400 nM; in experiment [4] (setting [26]), 12900 nM; in experiment [5] (setting [27]), 4700 nM; in [6] (setting [28]) it was 28100 nM. Also, the IC50 in [7] (setting [29]) is 5100 nM; in [8] (huh-7), “Not Active”; in [9] (a549) it was “Not Active”; in experiment [10] (nci-h1975), “Not Active”.
In the case of `C=CCn1c(=O)/c(=C\c2ccc(F)c(Br)c2)[nH]c(=O)/c1=C\c1ccccc1OC`, the IC50 result in [1] (bgc-823), in experiment [2] (hela), in experiment [3] (hl-60), in [4] (molt-4), in experiment [5] (u-937) and in experiment [6] (mcf7) was “Not Active” in each case. Moreover, the concentration for half-maximal inhibition (IC50) entry in experiment [7] (k562), in experiment [8] (huh-7), in experiment [9] (a549) and in experiment [10] (nci-h1975) was “Not Active” each time.
Take `C=CCn1c(=O)/c(=C\c2ccc(C)cc2)[nH]c(=O)/c1=C\c1ccccc1OC`: the IC50 result in experiment [1] (bgc-823), in experiment [2] (hela), in experiment [3] (hl-60), in [4] (molt-4), in experiment [5] (u-937) and in experiment [6] (mcf7) was “Not Active” throughout. The IC50 result in experiment [7] (k562), in experiment [8] (huh-7), in [9] (a549) and in [10] (nci-h1975) was “Not Active” in each case.
As for `CC(/C=C/C(=O)NO)=C\[C@@H](C)C(=O)c1ccc(N(C)C)cc1` [TRICHOSTATIN], the IC50 in [1] (setting [23]) came to 80 nM; in experiment [2] (setting [24]), 110 nM; in [3] (setting [25]), 80 nM; in experiment [4] (setting [26]), 30 nM; in experiment [5] (setting [27]), 100 nM; in experiment [6] (setting [28]) it was 60 nM. For the same compound, the IC50 worked out at 410 nM in experiment [7] (setting [29]), 100 nM in experiment [8] (setting [30]), 50 nM in [9] (setting [31]) and 210 nM in experiment [10] (setting [32]).
